Data taken from ChEMBL document CHEMBL3352780, “Discovery of Sulfonamidebenzamides as Selective Apoptotic CHOP Pathway Activators of the Unfolded Protein Response” (ACS Med Chem Lett, 2014).
Each block holds one compound with its values, some of them ahead of it. Calls of active or inactive are those of the source.

Legend:
MEF [1] = assay: Antiproliferative activity against wild-type MEF cells after 16 hrs by luminescence assay; format: functional, cell-based; details: Mus musculus
Procedure, shortened: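 Wild-type murine embryonic fibroblasts, run alongside a Chop-knockout MEF line, exposed to compound in dose-response for 16 h. Proliferation read by ATP-based luminescence. EC50 reported in μM ± SEM.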

MEF [2] = assay: Antiproliferative activity against CHOP-knock out MEF cells after 16 hrs by luminescence assay; format: functional, cell-based; details: Mus musculus
Procedure, shortened: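 Wildtype and Chop-knockout murine embryonic fibroblasts given test agent in dose-response for 16 h. Proliferation read by an ATP-based luminescent assay. Chop-null cells tested up to 20 μM; four independent experiments, triplicate samples.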

[3] = Antiproliferative activity against human UM-SCC-23 cells after 24 hrs; format: functional, UMSCC23
Procedure, shortened: (§1)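 Oral squamous cell carcinoma panel cells treated with increasing concentrations of test agent for 24 h in dose-response proliferation assays.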

[4] = Antiproliferative activity against human HN12 cells after 24 hrs; format: functional; procedure, shortened: as §1
[5] = Antiproliferative activity against human HN30 cells after 24 hrs; format: functional; procedure, shortened: as §1
A253 = assay: Antiproliferative activity against human A253 cells after 24 hrs; format: functional, cell-based; procedure, shortened: as §1
H460/T800 = assay: Antiproliferative activity against human H460/T800 cells after 24 hrs; format: functional, cell-based
HN6 = assay: Antiproliferative activity against human HN6 cells after 24 hrs; format: functional, cell-based; procedure, shortened: as §1
UMSCC23 [6] = assay: Induction of CHOP mRNA expression in human UM-SCC-23 cells at 0.04 to 20 uM after 6 hrs by qRT-PCR analysis; format: functional, cell-based
Procedure, shortened: (§2)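 UMSCC23 cells treated in dose-response for 6 h, then lysed. UPR and CHOP target gene transcripts measured by qRT-PCR, with tunicamycin as ER-stress positive control.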

UMSCC23 [7] = assay: Induction of XBP1 mRNA expression in human UM-SCC-23 cells at 0.04 to 20 uM after 6 hrs by qRT-PCR analysis; format: functional, cell-based; procedure, shortened: as §2
UMSCC23 [8] = assay: Induction of GADD34 mRNA expression in human UM-SCC-23 cells at 0.04 to 20 uM after 6 hrs by qRT-PCR analysis; format: functional, cell-based; procedure, shortened: as §2
UMSCC23 [9] = assay: Induction of ERCC1 mRNA expression in human UM-SCC-23 cells at 0.04 to 20 uM after 6 hrs by qRT-PCR analysis; format: functional, cell-based; procedure, shortened: as §2
UMSCC23 [10] = assay: Induction of CHOP mRNA expression in human UM-SCC-23 cells at 20 uM after 6 hrs by qRT-PCR analysis; format: functional, cell-based; procedure, shortened: as §2
UMSCC23 [11] = assay: Induction of XBP1 mRNA expression in human UM-SCC-23 cells at 20 uM after 6 hrs by qRT-PCR analysis; format: functional, cell-based; procedure, shortened: as §2
[12] = Aqueous solubility of the compound in PBS buffer by UV-spectrophotometry; format: physicochemical
Procedure, shortened: (§3)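 Solubility measured in PBS and pION buffer across a biologically relevant pH range.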

[13] = Aqueous solubility of the compound in pION buffer by UV-spectrophotometry; format: physicochemical; procedure, shortened: as §3
[14] = Permeability of the compound at pH 5 to 7.4 by PAMPA; format: ADME
Procedure, shortened: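 PAMPA model of passive transcellular permeability, donor compartment at pH 5.0, 6.2 and 7.4. Compound concentration in the compartments determined by UV spectroscopy.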

Plasma [15] = assay: Plasma protein binding in human plasma after 4 hrs by LC/MS/MS method; format: ADME, cell-free
[16] = Plasma protein binding in mouse plasma after 4 hrs by LC/MS/MS method; format: ADME, cell-free; details: read-out: PPB (converted)
[17] = Stability in human plasma assessed as compound remaining after 180 mins by LC/MS/MS method; format: ADME, cell-free; details: read-out: Stability
Plasma [18] = assay: Stability in mouse plasma assessed as compound remaining after 180 mins by LC/MS/MS method; format: ADME, cell-free; details: 3 h
Liver microsome = assay: Metabolic stability in human liver microsomes after 60 mins by LC/MS/MS method; format: ADME; details: 1 h
Liver = assay: Metabolic stability in mouse liver microsomes after 60 mins by LC/MS/MS method; format: ADME; details: 1 h
[19] = target: Sodium-dependent dopamine transporter (Homo sapiens) (UniProt Q01959); assay: Displacement of [125I] RTI-55 from human recombinant DAT expressed in CHOK1 cells after 3 hrs; format: cell-based; details: CHO-K1, concentration not given here
Sequence of Sodium-dependent dopamine transporter (Homo sapiens) (Q01959 whole entry): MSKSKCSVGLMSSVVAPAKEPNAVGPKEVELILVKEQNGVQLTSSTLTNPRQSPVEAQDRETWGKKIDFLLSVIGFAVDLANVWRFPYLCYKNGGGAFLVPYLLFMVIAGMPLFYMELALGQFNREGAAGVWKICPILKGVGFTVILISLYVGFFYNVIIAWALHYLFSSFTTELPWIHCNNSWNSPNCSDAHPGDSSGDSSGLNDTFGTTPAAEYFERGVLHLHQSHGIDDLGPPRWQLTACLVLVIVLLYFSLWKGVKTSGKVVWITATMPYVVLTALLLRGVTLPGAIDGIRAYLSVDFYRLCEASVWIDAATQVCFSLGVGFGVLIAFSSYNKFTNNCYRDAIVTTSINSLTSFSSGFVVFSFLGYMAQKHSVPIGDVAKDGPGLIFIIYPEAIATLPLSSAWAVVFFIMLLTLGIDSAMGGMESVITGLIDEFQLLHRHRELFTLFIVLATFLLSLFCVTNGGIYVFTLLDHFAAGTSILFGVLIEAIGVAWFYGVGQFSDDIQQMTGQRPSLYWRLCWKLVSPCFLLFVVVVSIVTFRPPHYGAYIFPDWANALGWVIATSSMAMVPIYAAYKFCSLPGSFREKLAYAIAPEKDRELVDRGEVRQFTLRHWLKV
Procedure, shortened: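 Profiled at 10 μM within a 67-target panel of GPCRs, nuclear receptors, transporters and ion channels. Significant inhibition defined as >50% at a single target.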

[20] = Cytotoxicity against human Fa2N-4 cells assessed as cell viability after 24 hrs by luminescence assay; format: cell-based; details: fa2n-4, 24 h
[21] = Cmax in CD-1 mouse at 30 mg/kg, ip; format: ADME, organism-based; set-up: dose 30 mg/kg, route intraperitoneal; details: in vivo
Procedure, shortened: (§4)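 Male CD-1 mice, single IP dose of 30 mg/kg, 3 mice per group. Plasma concentrations determined at 7 intervals over 8 h.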

[22] = Tmax in CD-1 mouse at 30 mg/kg, ip; format: ADME, organism-based; set-up: dose 30 mg/kg, route intraperitoneal; details: in vivo; procedure, shortened: as §4

SMILES: CC1CCN(S(=O)(=O)c2ccc(NC(=O)c3ccc([N+](=O)[O-])o3)cc2)CC1
EC50 (MEF [1]): 4.6 µM
EC50 (MEF [2]): 16.3 µM

SMILES: O=C(Nc1ccc(S(=O)(=O)N2CCC(F)CC2)cc1)c1ccc([N+](=O)[O-])o1
EC50 (MEF [1]): 17.5 µM
EC50 (MEF [2]): > 20 µM

SMILES: CC1(C)CCN(S(=O)(=O)c2ccc(NC(=O)c3ccc([N+](=O)[O-])o3)cc2)CC1
EC50 (MEF [1]): 3 µM
EC50 (MEF [2]): 9.2 µM

SMILES: CC(C)(C)C1CCN(S(=O)(=O)c2ccc(NC(=O)c3ccc([N+](=O)[O-])o3)cc2)CC1
EC50 (MEF [1]): 1.4 µM
EC50 (MEF [2]): 2.1 µM

SMILES: O=C(Nc1ccc(S(=O)(=O)N2CCCCC2)cc1)c1ccc([N+](=O)[O-])o1
EC50 (MEF [1]): 7.8 µM
EC50 (MEF [2]): > 20 µM

solubility [12]: soluble
solubility [13]: soluble
permeability [14]: permeable
PPB (Plasma [15]): > 99%
fraction unbound at 4 h [16]: 0.16
remaining at 3 h [17]: 86%
Stability (Plasma [18]): 52%
Stability (Liver microsome): Unstable
Stability (Liver): Unstable
inhibition [19]: 68%
Cmax [21]: 140 nM
Tmax [22]: 10.2 min
SMILES: O=C(Nc1ccc(S(=O)(=O)N2CCC(Cl)CC2)cc1)c1ccc([N+](=O)[O-])o1
EC50 (MEF [1]): 4.8 µM
EC50 (MEF [2]): > 20 µM
Activity [3]: 7.3 µM
Activity [4]: 7.2 µM
Activity [5]: 9 µM
Activity (A253): inactive
Activity (H460/T800): inactive
Activity (HN6): inactive
Activity (UMSCC23 [6]): Active
Activity (UMSCC23 [7]): Active
Activity (UMSCC23 [8]): Active
Activity (UMSCC23 [9]): inactive
Activity (UMSCC23 [10]): inactive
Activity (UMSCC23 [11]): inactive
Activity [20]: 11 µM
